Calls of active or inactive are those of the source. Residues, ends and D or L forms follow the SMILES beside them.
Legend:
Format in all cases: functional, organism-based
[1] = system: Rattus norvegicus; assay: Analgesic activity in Wistar rats assessed as increase in latency of response to pain at 1 mg/kg, ip treated 20 mins after 1 mg/kg, ip […] opiate receptor antagonist, naloxone challenge measured after 15 to 30 mins by hot plate test
Procedure, shortened: (§1)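 Male Wistar rats (180–200 g), 12 h light/dark cycle, food and water ad libitum, tested 09.00–12.00, five rats per group. Peptide given i.p. in sterile 0.9% saline. Pretreatment agents (naloxone or L-Arg at 1 mg/kg, L-NAME at 10 mg/kg, i.p.) were given 20 min before the peptide. Readings began 15 min after peptide injection. Hot plate at 55 ± 0.5 °C; latency measured to first paw licking or jump; 30 s cut-off. Mean ± S.E.M., ANOVA, P < 0.05.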

[2] = system: Rattus norvegicus; assay: Analgesic activity in Wistar rats assessed as increase in latency of response to pain at 1 mg/kg, ip treated 20 mins after 10 mg/kg, ip NOS inhibitor, L-NAME challenge measured after 15 to 45 mins by hot plate test; procedure, shortened: as §1
[3] = system: Rattus norvegicus; assay: Analgesic activity in Wistar rats assessed as increase in mechanical nociceptive threshold at 1 mg/kg, ip treated 20 mins after 1 mg/kg, ip NO donor, L-arginine challenge measured after 15 to 45 mins by paw pressure test
Procedure, shortened: (§2)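 Male Wistar rats (180–200 g), five per group, tested 09.00–12.00. Peptide given i.p. in sterile 0.9% saline. Pretreatment agents (naloxone or L-Arg at 1 mg/kg, L-NAME at 10 mg/kg, i.p.) were given 20 min before the peptide. Readings began 15 min after peptide injection. Randall-Selitto analgesimeter applied pressure to the hind paw; threshold was the pressure (g) eliciting squeak or struggle; 500 g cut-off. Mean ± S.E.M., ANOVA.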

[4] = system: Rattus norvegicus; assay: Analgesic activity in Wistar rats assessed as increase in mechanical nociceptive threshold at 1 mg/kg, ip treated 20 mins after 10 mg/kg, ip NOS inhibitor, L-NAME challenge measured after 15 to 45 mins by paw pressure test; procedure, shortened: as §2
[5] = system: Rattus norvegicus; assay: Analgesic activity in Wistar rats assessed as increase in latency of response to pain at 1 mg/kg, ip measured after 15 to 45 mins by hot plate test; set-up: dose 1 mg/kg; procedure, shortened: as §1
[6] = system: Rattus norvegicus; assay: Analgesic activity in Wistar rats assessed as increase in latency of response to pain at 1 mg/kg, ip treated 20 mins after 1 mg/kg, ip NO donor, L-arginine challenge measured after 15 to 45 mins by hot plate test; procedure, shortened: as §1
[7] = system: Rattus norvegicus; assay: Analgesic activity in Wistar rats assessed as increase in mechanical nociceptive threshold at 1 mg/kg, ip treated 20 mins after 1 mg/kg, ip […] opiate receptor antagonist, naloxone challenge measured after 15 to 30 mins by paw pressure test; procedure, shortened: as §2
[8] = system: Rattus norvegicus; assay: Analgesic activity in Wistar rats assessed as increase in mechanical nociceptive threshold at 1 mg/kg, ip measured after 15 to 30 mins by paw pressure test; set-up: dose 1 mg/kg; procedure, shortened: as §2
[9] = system: Rattus norvegicus; assay: Analgesic activity in Wistar rats assessed as increase in mechanical nociceptive threshold at 1 mg/kg, ip measured after 15 mins by paw pressure test; set-up: dose 1 mg/kg; procedure, shortened: as §2
[10] = system: Rattus norvegicus; assay: Analgesic activity in Wistar rats assessed as increase in latency of response to pain at 1 mg/kg, ip measured after 15 mins by hot plate test; set-up: dose 1 mg/kg; procedure, shortened: as §1

Structure (SMILES)	Activity [1]	Activity [2]	Activity [3]	Activity [4]	Activity [5]	Activity [6]	Activity [7]	Activity [8]	Activity [9]	Activity [10]
CC(C)C[C@H](NC(=O)[C@]1(C(F)(F)F)CCCN1)C(=O)NCC(N)=O	inactive	inactive	inactive	inactive	inactive	inactive	inactive	Active		
CC(C)C[C@H](NC(=O)[C@@H]1CCCN1)C(=O)NCC(N)=O (H-Pro-Leu-Gly-NH2)	inactive	inactive	inactive	inactive		inactive	inactive		inactive	Active

From ChEMBL document CHEMBL2331250, “Synthesis of an MIF-1 analogue containing enantiopure (S)-α-trifluoromethyl-proline and biological evaluation on nociception” (Eur J Med Chem, 2013)
